Here are results for two compounds from ChEMBL document CHEMBL3526088, “The intestine as an important contributor to prasugrel active metabolite formation in vivo” (Drug Metab Dispos, 2011).

Data set [1] can be described thus: Drug metabolism in dog intestinal microsomes assessed as R-138727 formation at 1.6 to 200 uM after 15 mins incubation. Type of data set: ADME, Canis lupus familiaris, Intestine, Microsome. The following applies: 0.25 h. The essentials:
(§1)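 Preincubated 5 min at 37°C, then R-95913 added (1.6–200 μM final) and incubated 15 min at 37°C, in triplicate. Stopped with methoxyphenacyl bromide and internal standard in acetonitrile, solid-phase extracted, and analysed by HPLC. Michaelis-Menten fit, CLint = Vmax/Km.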

The test system of data set [2] is Liver microsome. As to the kind of experiment: Drug metabolism in dog liver microsomes assessed as R-138727 formation at 1.6 to 200 uM after 15 mins incubation. The class given is ADME, Canis lupus familiaris. The following applies: 0.25 h. The essentials:
as §1
For orientation: Microsomes from liver hold many membrane-bound enzymes, among them those of drug oxidation.

Data set [3] in a line: Drug metabolism in human intestinal microsomes assessed as R-138727 formation at 1.6 to 200 uM after 15 mins incubation. The class given is ADME, Intestine, Microsome. As to conditions: 0.25 h. The essentials: as §1
The subject of data set [4] is Liver microsome. In words: Drug metabolism in human liver microsomes assessed as R-138727 formation at 1.6 to 200 uM after 15 mins incubation. The class given is ADME. The following applies: 0.25 h.
Data set [5] in a line: Drug metabolism in dog intestinal microsomes assessed as R-138727 formation measured per protein at 1.6 to 200 uM after 15 mins incubation. The following applies: 0.25 h. Type of data set: ADME, Canis lupus familiaris, Intestine, Microsome. In a few lines: as §1
Data set [6] concerns Liver microsome. As to the kind of experiment: Drug metabolism in dog liver microsomes assessed as R-138727 formation measured per protein at 1.6 to 200 uM after 15 mins incubation. Type of data set: ADME, Canis lupus familiaris. The following applies: 0.25 h. The essentials:
as §1

Data set [7] is described as follows: Drug metabolism in human intestinal microsomes assessed as R-138727 formation measured per protein at 1.6 to 200 uM after 15 mins incubation. Type of data set: ADME, Intestine, Microsome. The following applies: 0.25 h. The essentials: as §1
For data set [8], the system named is Liver microsome. In words: Drug metabolism in human liver microsomes assessed as R-138727 formation at 1.6 to 200 uM measured per protein after 15 mins incubation. Type of data set: ADME. As to conditions: 0.25 h.
Data set [9] in a line: Intrinsic clearance in dog intestinal microsomes assessed as R-138727 formation measured per protein at 1.6 to 200 uM after 15 mins incubation. Type of data set: ADME, Canis lupus familiaris, Intestine, Microsome. As to conditions: 0.25 h. In a few lines: (§2)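 Microsomes (1 mg protein/ml; dog intestinal, dog liver or human intestinal) in 43 mM potassium phosphate pH 7.4 with an NADPH-generating system and 5 mM glutathione, in triplicate. After 5 min preincubation at 37°C, R-95913 (1.6–200 µM final) was added for 15 min at 37°C. Product was derivatised with methoxyphenacyl bromide, extracted by SPE and measured by HPLC. Michaelis–Menten fit; CLint = Vmax/Km.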

In data set [10] the test system is Liver microsome. In words: Intrinsic clearance in dog liver microsomes assessed as R-138727 formation measured per protein at 1.6 to 200 uM after 15 mins incubation. Type of data set: ADME, Canis lupus familiaris. As to conditions: 0.25 h. The essentials: as §2
A short description of data set [11]: Intrinsic clearance in human intestinal microsomes assessed as R-138727 formation measured per protein at 1.6 to 200 uM after 15 mins incubation. The class given is ADME, Intestine, Microsome. The following applies: 0.25 h. The essentials:
as §2

Data set [12] relates to Liver microsome. In words: Intrinsic clearance in human liver microsomes assessed as R-138727 formation at 1.6 to 200 uM measured per protein after 15 mins incubation. Type of data set: ADME. As to conditions: 0.25 h.
Data set [13] has as its system Canis familiaris. As to the kind of experiment: Drug metabolism in beagle dog assessed as product of fraction of intestinal absorption and fraction of compound hydrolysis to R-95913 formation in intestine at 1 mg/kg, intraduodenal. As to conditions: in vivo, other. The arrangement: dose 1 mg/kg, route intraduodenal. The class given is ADME, organism-based, Canis lupus familiaris. In a few lines:
(§3)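 Male beagle dogs (n = 6, 9–12 kg) with portal- and hepatic-vein cannulas, fasted about 19 h, got 1 mg/kg intraduodenally in 5% N,N-dimethylacetamide–95% PEG 400. Portal, hepatic and jugular blood was drawn into heparin at 1–120 min. Plasma was precipitated with acetonitrile (phenacetin internal standard) and analysed by LC-MS/MS in MRM mode. AUC0–2h was by trapezoidal noncompartmental analysis, mean ± S.D.; availability fractions were calculated from these AUCs.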

Data set [14] deals with Canis familiaris. As to the kind of experiment: Drug metabolism in beagle dog assessed as R-95913 formation in liver at 1 mg/kg, intraduodenal. The class given is ADME, organism-based, Canis lupus familiaris. Further details: dose 1 mg/kg, route intraduodenal. The following applies: in vivo, other. The essentials: as §3
Data set [15] concerns Canis familiaris. In words: Drug metabolism in beagle dog assessed as fraction of compound hydrolysis to R-95913 formation in intestine at 1 mg/kg, intraduodenal. Type of data set: ADME, organism-based, Canis lupus familiaris. The arrangement: dose 1 mg/kg, route intraduodenal. The following applies: in vivo, other. In a few lines:
as §3

Data set [16] deals with Canis familiaris. In words: Drug metabolism in beagle dog assessed as product of fraction of intestinal absorption and fraction of compound hydrolysis to R-138727 formation in intestine at 1 mg/kg, intraduodenal. The class given is ADME, organism-based, Canis lupus familiaris. Further details: dose 1 mg/kg, route intraduodenal. The following applies: in vivo, other. In a few lines:
as §3

Data set [17] concerns Canis familiaris. As to the kind of experiment: Drug metabolism in beagle dog assessed as fraction of compound hydrolysis to R-138727 formation in intestine at 1 mg/kg, intraduodenal. The class given is ADME, organism-based, Canis lupus familiaris. As to conditions: in vivo, other. Further details: dose 1 mg/kg, route intraduodenal. In a few lines: as §3
Data set [18] relates to Canis familiaris. In words: Drug metabolism in beagle dog assessed as fraction of R-95913 hydrolysis to R-138727 formation at 1 mg/kg, intraduodenal. The arrangement: dose 1 mg/kg, route intraduodenal. Type of data set: ADME, organism-based, Canis lupus familiaris. The following applies: in vivo, other. In a few lines: as §3
Data set [19] deals with Canis familiaris. As to the kind of experiment: Drug metabolism in beagle dog assessed as R-138727 formation in liver at 1 mg/kg, intraduodenal. Type of data set: ADME, organism-based, Canis lupus familiaris. Further details: dose 1 mg/kg, route intraduodenal. As to conditions: in vivo, other. In a few lines:
as §3

Consider `O=C1C=C2CN(C(C(=O)C3CC3)c3ccccc3F)CCC2S1` (centres undefined), for which the Km in data set [1] amounted to 42.7 µM; in the data set with Liver microsome [2] it was 18.5 µM; in data set [3], 80.4 µM; with Liver microsome [4], 26 µM. For the same compound, the Vmax is on record as 49.8 pmol/min/mg in data set [5], 379.9 pmol/min/mg in the data set on Liver microsome [6], 89.2 pmol/min/mg in data set [7] and 247 pmol/min/mg in the data set with Liver microsome [8]. In addition, the CL amounted to 1.2 µL/min/mg in data set [9] and 1.1 µL/min/mg in data set [11]. Besides, the CLint with Liver microsome [10] came out at 20.6 µL/min/mg. In addition, in the data set on Liver microsome [12], the CLH came to 9.6 µL/min/mg.

Consider `CC(=O)Oc1cc2c(s1)CCN(C(C(=O)C1CC1)c1ccccc1F)C2` (centres undefined) [PRASUGREL], for which the Fm with Canis familiaris [13] came out at 0.8; with Canis familiaris [14], 0.08; with Canis familiaris [15], 0.83; in the data set with Canis familiaris [16], 0.13; in the data set on Canis familiaris [17], 0.13; in the data set with Canis familiaris [18], 0.23. The Fm with Canis familiaris [19] is recorded as 0.75.

The term Km denotes the substrate concentration at which the rate is half of its maximum. As usually defined, the Vmax is the rate approached at saturating substrate.
